Measurements published in ChEMBL document CHEMBL3259575, “Evaluation of a large library of (thiazol-2-yl)hydrazones and analogues as histone acetyltransferase inhibitors: enzyme and cellular studies” (2014).

Legend:
[1] = target: Histone acetyltransferase KAT2B (Homo sapiens) (UniProt Q92831); test: Inhibition of recombinant human PCAF catalytic domain (492 to 658 aa) using histone H3 at 100 uM after 1 hr by radiochemical assay in presence of [acetyl-3H]-acetyl coenzyme A
[2] = target: Histone acetyltransferase p300 (Homo sapiens) (UniProt Q09472); test: Inhibition of recombinant human p300 catalytic domain (1284 to 1673 aa) using histone H3 at 100 uM after 1 hr by radiochemical assay in presence of [acetyl-3H]-acetyl coenzyme A
Chain of Histone acetyltransferase p300 (Homo sapiens) (Q09472 whole entry, the tested form may be a part): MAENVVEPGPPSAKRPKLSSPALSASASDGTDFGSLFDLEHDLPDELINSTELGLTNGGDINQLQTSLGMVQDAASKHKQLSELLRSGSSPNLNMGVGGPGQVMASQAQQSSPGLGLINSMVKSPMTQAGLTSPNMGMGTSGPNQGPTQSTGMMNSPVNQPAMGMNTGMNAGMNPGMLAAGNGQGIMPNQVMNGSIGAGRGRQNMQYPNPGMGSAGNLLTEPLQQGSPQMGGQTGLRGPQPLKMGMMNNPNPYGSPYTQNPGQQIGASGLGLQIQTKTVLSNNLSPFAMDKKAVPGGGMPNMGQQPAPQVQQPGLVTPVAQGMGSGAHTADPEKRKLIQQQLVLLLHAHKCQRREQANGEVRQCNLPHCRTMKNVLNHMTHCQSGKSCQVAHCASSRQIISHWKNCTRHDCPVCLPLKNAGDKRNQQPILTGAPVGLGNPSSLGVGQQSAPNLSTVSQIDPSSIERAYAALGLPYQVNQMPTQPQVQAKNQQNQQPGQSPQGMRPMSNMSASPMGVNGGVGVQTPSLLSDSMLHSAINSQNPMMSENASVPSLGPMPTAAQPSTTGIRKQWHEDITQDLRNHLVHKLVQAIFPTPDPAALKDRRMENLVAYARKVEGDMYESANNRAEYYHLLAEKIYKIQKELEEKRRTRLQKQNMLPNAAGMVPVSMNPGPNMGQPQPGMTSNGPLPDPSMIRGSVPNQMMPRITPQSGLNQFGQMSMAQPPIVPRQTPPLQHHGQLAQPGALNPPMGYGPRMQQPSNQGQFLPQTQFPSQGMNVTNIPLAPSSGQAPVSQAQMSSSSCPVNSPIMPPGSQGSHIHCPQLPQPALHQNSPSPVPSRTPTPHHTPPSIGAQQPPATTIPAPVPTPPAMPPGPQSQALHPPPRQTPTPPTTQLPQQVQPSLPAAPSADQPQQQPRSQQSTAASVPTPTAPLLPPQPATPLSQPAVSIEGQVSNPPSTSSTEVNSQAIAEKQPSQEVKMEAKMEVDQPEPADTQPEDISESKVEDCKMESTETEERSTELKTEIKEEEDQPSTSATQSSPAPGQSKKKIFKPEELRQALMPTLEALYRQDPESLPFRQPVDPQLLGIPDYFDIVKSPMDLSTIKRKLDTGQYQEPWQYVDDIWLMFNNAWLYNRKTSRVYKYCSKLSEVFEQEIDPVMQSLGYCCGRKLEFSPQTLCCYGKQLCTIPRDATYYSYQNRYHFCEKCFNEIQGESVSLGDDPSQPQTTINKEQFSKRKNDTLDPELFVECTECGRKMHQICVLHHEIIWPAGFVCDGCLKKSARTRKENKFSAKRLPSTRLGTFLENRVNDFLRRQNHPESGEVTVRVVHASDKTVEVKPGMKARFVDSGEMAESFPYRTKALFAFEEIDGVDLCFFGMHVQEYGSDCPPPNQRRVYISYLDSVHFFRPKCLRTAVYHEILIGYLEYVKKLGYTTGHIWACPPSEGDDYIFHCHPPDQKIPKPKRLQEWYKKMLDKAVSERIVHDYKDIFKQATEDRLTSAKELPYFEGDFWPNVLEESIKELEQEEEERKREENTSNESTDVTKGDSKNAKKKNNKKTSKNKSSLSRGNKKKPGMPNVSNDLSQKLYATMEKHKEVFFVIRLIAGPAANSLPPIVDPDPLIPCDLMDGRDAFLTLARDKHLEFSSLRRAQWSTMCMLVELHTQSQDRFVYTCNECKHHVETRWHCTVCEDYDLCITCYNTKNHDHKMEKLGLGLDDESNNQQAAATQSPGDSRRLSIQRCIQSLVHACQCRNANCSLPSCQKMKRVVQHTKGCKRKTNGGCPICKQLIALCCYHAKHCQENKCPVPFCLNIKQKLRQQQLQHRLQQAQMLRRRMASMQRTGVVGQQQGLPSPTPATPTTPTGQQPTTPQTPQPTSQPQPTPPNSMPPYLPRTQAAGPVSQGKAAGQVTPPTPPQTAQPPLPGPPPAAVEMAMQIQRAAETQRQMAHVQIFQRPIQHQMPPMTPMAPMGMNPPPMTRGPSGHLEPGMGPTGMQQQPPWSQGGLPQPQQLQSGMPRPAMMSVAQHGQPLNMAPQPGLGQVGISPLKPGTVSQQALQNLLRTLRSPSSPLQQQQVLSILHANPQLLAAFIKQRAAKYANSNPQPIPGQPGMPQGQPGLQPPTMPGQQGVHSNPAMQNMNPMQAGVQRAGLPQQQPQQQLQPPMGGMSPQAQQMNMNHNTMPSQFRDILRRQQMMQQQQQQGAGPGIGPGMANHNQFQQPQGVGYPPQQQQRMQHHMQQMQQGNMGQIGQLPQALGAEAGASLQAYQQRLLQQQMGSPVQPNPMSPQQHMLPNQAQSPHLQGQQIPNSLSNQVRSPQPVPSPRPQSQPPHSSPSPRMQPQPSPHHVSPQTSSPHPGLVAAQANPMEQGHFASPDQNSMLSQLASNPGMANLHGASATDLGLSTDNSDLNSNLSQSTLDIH

[3] = target: Histone acetyltransferase p300 (Homo sapiens) (UniProt Q09472); test: Inhibition of recombinant human p300 catalytic domain (1284 to 1673 aa) using histone H3 at 400 uM after 1 hr by radiochemical assay in presence of [acetyl-3H]-acetyl coenzyme A
[4] = target: Histone acetyltransferase p300 (Homo sapiens) (UniProt Q09472); test: Inhibition of recombinant human p300 catalytic domain (1284 to 1673 aa) using histone H3 at 200 uM after 1 hr by radiochemical assay in presence of [acetyl-3H]-acetyl coenzyme A
[5] = test system: U-937; test: Induction of apoptosis in human U937 cells at 100 uM after 30 hrs by FACS analysis relative to control; assay type: functional
In short: (§1)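 Cells cultured at 37 °C, 5% CO2 in RPMI-1640 plus 10% heat-inactivated FBS and antibiotics; treated 30 h; apoptosis read by FACS as the pre-G1 population, compared with untreated control.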

[6] = test system: HCT-116; test: Induction of apoptosis in human HCT116 cells at 100 uM after 30 hrs by FACS analysis relative to control; assay type: functional; in short: as §1

Chain of Histone acetyltransferase KAT2B (Homo sapiens) (Q92831 whole entry, looked up, the tested form may be a part): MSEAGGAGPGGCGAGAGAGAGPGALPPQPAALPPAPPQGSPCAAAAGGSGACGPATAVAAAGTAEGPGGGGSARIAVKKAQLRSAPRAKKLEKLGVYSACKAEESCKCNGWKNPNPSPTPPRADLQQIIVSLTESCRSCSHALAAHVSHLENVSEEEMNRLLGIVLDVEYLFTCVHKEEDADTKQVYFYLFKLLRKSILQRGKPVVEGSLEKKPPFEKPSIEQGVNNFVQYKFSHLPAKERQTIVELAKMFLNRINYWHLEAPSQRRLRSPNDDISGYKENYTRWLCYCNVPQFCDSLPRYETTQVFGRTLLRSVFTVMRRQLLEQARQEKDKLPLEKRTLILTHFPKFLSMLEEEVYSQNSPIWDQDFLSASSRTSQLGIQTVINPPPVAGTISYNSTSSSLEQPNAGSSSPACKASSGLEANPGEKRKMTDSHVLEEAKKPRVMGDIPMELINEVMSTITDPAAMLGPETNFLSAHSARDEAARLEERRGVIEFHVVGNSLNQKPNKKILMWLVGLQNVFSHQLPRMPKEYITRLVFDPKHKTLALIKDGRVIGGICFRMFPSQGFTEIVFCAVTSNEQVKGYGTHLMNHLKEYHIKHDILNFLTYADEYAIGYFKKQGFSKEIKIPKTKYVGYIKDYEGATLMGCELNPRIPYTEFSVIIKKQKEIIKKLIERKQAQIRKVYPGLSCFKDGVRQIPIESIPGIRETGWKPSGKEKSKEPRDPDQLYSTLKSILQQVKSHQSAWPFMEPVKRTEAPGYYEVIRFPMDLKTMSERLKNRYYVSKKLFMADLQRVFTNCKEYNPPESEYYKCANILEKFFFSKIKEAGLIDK

SMILES | inhibition [1] | inhibition [2] | inhibition [3] | inhibition [4] | Activity [5] | Activity [6]
COc1ccc(-c2csc(N/N=C3/CCCC(C)C3)n2)cc1 (stereo unspecified) | 4% | 19% | – | – | – | –
COc1ccc(-c2csc(N/N=C3/CCCC3C)n2)cc1 (stereo unspecified) | 2% | 32% | – | – | – | –
Nc1nc(-c2ccccc2)cs1 | 3% | 4% | – | – | – | –
CC(C)=NNc1nc(-c2ccc(Cl)cc2)cs1 | 1% | 31% | 60% | 45% | – | –
CC/C(C)=N/Nc1nc(-c2ccc(Cl)cc2)cs1 | 8% | 33% | – | – | – | –
C/C(=N/Nc1nc(-c2ccc(Cl)cc2)cs1)c1ccncc1 | 10% | 36% | – | – | – | –
Clc1ccc(-c2csc(N/N=C\c3cccs3)n2)cc1 | 4% | 13% | – | – | – | –
CC1CC/C(=N/Nc2nc(-c3ccc4ccccc4c3)cs2)C1 (stereo unspecified) | 0% | 4% | – | – | – | –
Clc1ccc(-c2csc(N/N=C\c3ccco3)n2)cc1 | 9% | 15% | – | – | – | –
Clc1ccc(-c2csc(N/N=C\c3ccc4c(c3)OCO4)n2)cc1 | 0% | 11% | – | – | – | –
CCOC(=O)c1csc(NN=C(C)C)n1 | 0% | 22% | – | – | – | –
CCC/C(C)=N/Nc1nc(-c2ccc(Cl)cc2)cs1 | 7% | 19% | – | – | – | –
O=c1cc(-c2ccc(Cl)cc2)nc(NN=C2CCCC2)[nH]1 | 10% | 31% | 54% | 46% | – | –
CC1CC/C(=N/Nc2nc(-c3ccc(Br)cc3)cc(=O)[nH]2)C1 (stereo unspecified) | – | 12% | – | – | – | –
CCCCC/C(C)=N/Nc1nc(-c2ccc(Cl)cc2)cs1 | 16% | 5% | – | – | – | –
COc1ccc(-c2csc(NN=C(C)C)n2)cc1 | 5% | 21% | – | – | – | –
CC(C)=NNc1nc(-c2ccc3ccccc3c2)cs1 | 10% | 25% | – | – | – | –
CC1(C)C=C/C(=N\Nc2nc(-c3ccc(Cl)cc3)cs2)CC1 | 0% | 0% | – | – | – | –
CC1CC/C(=N/Nc2nc(-c3ccccc3)cc(=O)[nH]2)C1 (stereo unspecified) | – | 0% | – | – | – | –
C/C(=N/Nc1nc(-c2ccc(Cl)cc2)cs1)C1CCCCC1 | 8% | 3% | – | – | – | –
NNc1nc(-c2ccccc2)cs1 | 16% | 5% | – | – | – | –

SMILES | inhibition [1] | inhibition [2] | inhibition [3] | inhibition [4] | Activity [5] | Activity [6]
CC(C)=NNc1nc(-c2cc3ccccc3oc2=O)cs1 | 12% | 32% | 56% | 46% | – | –
C/C(=N/Nc1nc(-c2ccc(Cl)cc2)cs1)C1c2ccccc2-c2ccc(C(=O)O)cc21 (stereo unspecified) | 14% | 37% | – | – | – | –
COc1ccc(-c2csc(NN=C3CCCCCC3)n2)cc1 | 0% | 16% | – | – | – | –
CC(C)=NNc1nc(C)cs1 | 3% | 13% | – | – | – | –
O=c1cc(-c2ccc(Br)cc2)nc(NN=C2CCCC2)[nH]1 | – | 9% | – | – | – | –
Clc1ccc(-c2csc(N/N=C\c3cccnc3)n2)cc1 | 17% | 28% | – | – | – | –
Cc1sc(N/N=C2/CCC(C)C2)nc1-c1ccccc1 (stereo unspecified) | 3% | 15% | – | – | – | –
O=[N+]([O-])c1cccc(-c2csc(NN=C3CCCC3)n2)c1 | 15% | 44% | 60% | 51% | – | –
CC1CC/C(=N/Nc2nc(-c3ccc(Cl)cc3)cs2)C1 (stereo unspecified) | 0% | 27% | – | – | 29% | 11.5%
Cc1csc(NN=C2CCCC2)n1 | 30% | 0% | – | – | – | –
CCOC(=O)c1csc(N/N=C2/CCC(C)C2)n1 (stereo unspecified) | 8% | 22% | – | – | – | –
C/C(=N/Nc1nc(-c2ccc(Cl)cc2)cs1)c1ccccc1 | 9% | 7% | – | – | – | –
COc1cccc(-c2csc(NN=C3CCCC3)n2)c1 | 11% | 31% | 62% | 51% | – | –
Clc1ccc(-c2csc(N/N=C\c3ccncc3)n2)cc1 | 13% | 37% | – | – | – | –
Clc1ccc(-c2csc(NN=C3CCCC3)n2)c(Cl)c1 | 21% | 30% | – | – | – | –
CC(C)=NNc1nc(-c2ccccc2)c(C)s1 | 5% | 20% | – | – | – | –
CC(C)=NNc1nc(-c2ccc(Br)cc2)cc(=O)[nH]1 | – | 9% | – | – | – | –
Nc1nc(-c2ccc(Cl)cc2)cs1 | 0% | 31% | – | – | – | –
COc1ccc(-c2csc(NN=C3CCCC3)n2)cc1 | 11% | 33% | 57% | 47% | – | –
Cc1sc(NN=C2CCCC2)nc1-c1ccccc1 | 2% | 2% | – | – | – | –
CCOC(=O)c1csc(NN=C2CCCC2)n1 | 5% | 19% | – | – | – | –

SMILES | inhibition [1] | inhibition [2] | inhibition [3] | inhibition [4] | Activity [5] | Activity [6]
C/C(=N/Nc1nc(-c2ccc(Cl)cc2)cs1)c1nccs1 | 10% | 46% | 67% | 55% | – | –
CCC(CC)=NNc1nc(-c2ccc(Cl)cc2)cs1 | 10% | 35% | – | – | – | –
c1ccc2cc(-c3csc(NN=C4CCCC4)n3)ccc2c1 | 8% | 19% | – | – | – | –
O=c1cc(-c2ccccc2)nc(NN=C2CCCC2)[nH]1 | – | 3% | – | – | – | –
Clc1ccc(-c2csc(NN=C3CCCC3)n2)cc1 | 1% | 34% | 61% | 47% | – | –
CCCC/C(C)=N/Nc1nc(-c2ccc(Cl)cc2)cs1 | 8% | 0% | – | – | – | –
CCC(C)/C(C)=N/Nc1nc(-c2ccc(Cl)cc2)cs1 (stereo unspecified) | 9% | 2% | – | – | – | –
C/C(=N/Nc1nc(-c2ccc(Cl)cc2)cs1)c1cccs1 | 5% | 26% | – | – | – | –
COc1ccc(-c2csc(N/N=C3/CCC(C)C3)n2)cc1 (stereo unspecified) | 5% | 28% | – | – | – | –
O=C1CSC(NN=C2CCCC2)=N1 | 1% | 0% | – | – | – | –
COc1cccc(-c2csc(NN=C(C)C)n2)c1 | 4% | 30% | – | – | – | –
CC(C)=NNc1nc(-c2ccccc2)cc(=O)[nH]1 | – | 4% | – | – | – | –
CC1CC/C(=N/Nc2nc(-c3cccc([N+](=O)[O-])c3)cc(=O)[nH]2)C1 (stereo unspecified) | – | 14% | – | – | – | –
Clc1ccc(-c2csc(N/N=C\c3cccc4ccccc34)n2)cc1 | 0% | 9% | – | – | – | –
CC1CC/C(=N/Nc2nc(-c3ccc(Cl)cc3)cc(=O)[nH]2)C1 (stereo unspecified) | 8% | 41% | 64% | 55% | – | –
CC1CCC/C1=N/Nc1nc(-c2ccc(Cl)cc2)cs1 (stereo unspecified) | 2% | 33% | – | – | – | –
COc1ccc(-c2csc(N/N=C3\CCC[C@@H](C)C3)n2)cc1 | 0% | 27% | – | – | – | –
CC(C)=NNc1nc(-c2ccc(Cl)cc2Cl)cs1 | 16% | 30% | – | – | – | –
CC(C)=NN=C1NC(=O)CS1 | 7% | 14% | – | – | – | –
C/C(=N/Nc1nc(-c2ccc(Cl)cc2)cs1)c1ccc2ccccc2c1 | 7% | 16% | – | – | – | –
C[C@@H]1CCC/C(=N/Nc2nc(-c3ccc(Cl)cc3)cs2)C1 | 0% | 27% | – | – | – | –

SMILES | inhibition [1] | inhibition [2] | inhibition [3] | inhibition [4] | Activity [5] | Activity [6]
CC(C)=NNc1nc(-c2ccc(Br)cc2)cs1 | 13% | 42% | 63% | 53% | – | –
CC(C)=NNc1nc(-c2cccc([N+](=O)[O-])c2)cc(=O)[nH]1 | – | 4% | – | – | – | –
Clc1ccc(-c2csc(NN=C3CCCCCC3)n2)cc1 | 0% | 20% | – | – | – | –
CC1CCC/C(=N/Nc2nc(-c3ccc(Cl)cc3)cs2)C1 (stereo unspecified) | 0% | 9% | – | – | – | –
CC1CC/C(=N/Nc2nc(-c3ccc(F)cc3)cs2)C1 (stereo unspecified) | 8% | 5% | – | – | – | –
c1ccc(-c2csc(NN=C3CCCC3)n2)cc1 | 15% | 37% | 54% | 56% | – | –
CC(C)=NNc1nc(-c2ccccc2)cs1 | 0% | 14% | – | – | – | –
CC(C)=NNc1nc(-c2ccc(Cl)cc2)cc(=O)[nH]1 | – | 7% | – | – | – | –
Clc1ccc(-c2csc(NN=C3CCCCCCC3)n2)cc1 | 6% | 15% | – | – | – | –
CC(C)=NNc1nc(-c2ccc(-c3ccccc3)cc2)cs1 | 0% | 20% | – | – | – | –
C/C(=N/Nc1nc(-c2ccc(Cl)cc2)cs1)c1cccnc1 | 11% | 1% | – | – | – | –
O=c1cc(-c2cccc([N+](=O)[O-])c2)nc(NN=C2CCCC2)[nH]1 | – | 9% | – | – | – | –
C/C(=N/Nc1nc(-c2ccc(Cl)cc2)cs1)c1ccco1 | 2% | 26% | – | – | – | –
C=CCC/C(C)=N/Nc1nc(-c2ccc(Cl)cc2)cs1 | 12% | 32% | – | – | – | –
CCCCCC/C(C)=N/Nc1nc(-c2ccc(Cl)cc2)cs1 | 10% | 8% | – | – | – | –
CC1CC/C(=N/Nc2nc(-c3ccc(C#N)cc3)cs2)C1 (stereo unspecified) | 6% | 35% | – | – | – | –
CC(C)=NNc1nc(-c2ccc(F)cc2)cs1 | 0% | 34% | – | – | – | –
CC1CC/C(=N/Nc2nc(-c3ccc(F)cc3F)cs2)C1 (stereo unspecified) | 18% | 14% | – | – | – | –
